Screening data (PubChem)
TCR-CD3 inh – human TCR-CD3 binding inhibition. TAMRA-labeled TCR probe fluorescence, biochemical. inhibition, % at 9.4 µM. 360,000 compounds, 0.37% hits; in the data active = inhibition above about 19%;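 note: recombinant mutant TCR 2C K166C tagged with TAMRA read by polarization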
mABHD4 FP – ABHD4 (mouse) inhibition, primary FP screen; Q8VD66; AID 720543; inhibition, % at 8.92 µM; purified mABHD4, FP-Rh probe fluorescence polarization; 370,000 compounds, 0.54% hits;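 active = inhibition exceeding the mean over every tested compound plus 3 SD, cut at about 30% in these data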
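Test system: mouse ABHD4 enzyme, wild type. Reagent: FP-Rh fluorescent activity-based probe, added after compound pre-incubation. Timing: pre-incubation 45 min, probe exposure 60 min, at 25 °C. Technique: FP readout, ex 525 nm / em 598 nm. Benchmarks: high control S159A mutant with DMSO, low control median of compound wells.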
PRMT1 FP inh – blocks human protein arginine methyltransferase 1 | recombinant PRMT1, activity-based probe fluorescence polarization | inhibition, % at 2.79 µM | 370,000 compounds, 1.3% hits;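 active = inhibition above about 21% made by adding two undisclosed values, limit read from the data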
HTRA1 inhibitor – HTRA1 (human) protease inhibition; Q92743; recombinant HTRA1, FP-rhodamine activity-based probe, fluorescence polarization; inhibition, % at 5.96 µM; 340,000 compounds, 0.5% hits; AID 504803; in the data active = inhibition above about 36%
SIAE inh – human SIAE inhibition, primary screen | Q9HAT2 | SIAE FP-Rh probe binding, fluorescence polarization | inhibition, % at 9.66 µM | 370,000 compounds, 0.69% hits | AID 1053197;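 active = inhibition above a cutoff: mean of compounds within the control limits plus 3 SD of those, cut at about 17% in these data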
Target sequence (Q9HAT2 whole entry, looked up): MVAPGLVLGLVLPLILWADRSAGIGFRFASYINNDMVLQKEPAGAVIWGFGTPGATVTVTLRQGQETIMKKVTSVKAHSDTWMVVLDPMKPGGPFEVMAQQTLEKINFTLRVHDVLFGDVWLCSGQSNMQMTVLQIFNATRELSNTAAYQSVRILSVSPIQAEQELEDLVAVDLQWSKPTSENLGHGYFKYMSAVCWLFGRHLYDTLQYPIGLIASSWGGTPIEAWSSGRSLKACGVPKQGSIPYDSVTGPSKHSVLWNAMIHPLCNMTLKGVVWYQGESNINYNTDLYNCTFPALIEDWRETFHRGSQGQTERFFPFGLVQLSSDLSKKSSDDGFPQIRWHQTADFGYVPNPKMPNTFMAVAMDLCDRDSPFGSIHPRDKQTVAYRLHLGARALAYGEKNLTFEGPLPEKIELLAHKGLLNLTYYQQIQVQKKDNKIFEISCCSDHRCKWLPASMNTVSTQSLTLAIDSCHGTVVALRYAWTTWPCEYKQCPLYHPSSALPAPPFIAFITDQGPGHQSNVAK
PRMT1 inh conf – PRMT1 (human) inhibition, FP confirmation | AID 687036 | inhibition, % at 2.79 µM | 3,300 compounds, 42% hits | recombinant His-PRMT1, activity-based probe fluorescence polarization | shares compounds with PRMT1 FP inh;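 active = mean inhibition across replicates above the hit cutoff derived for the earlier primary screen, cut at about 22% in these data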
Of the large screens only hits and unclear results are named; the others gave an inactive call (follow-up assays come after a bar, where shown). Most compounds without a hit are left out; they make up all but 2.6% or so of the library.

Cc1[nH]c(=S)c(C#N)c(-c2ccccc2)c1C(=O)Nc1ccccc1	PRMT1 FP inh 36 | PRMT1 inh conf inactive
Cc1cc(C)cc(-n2nnn(C3C/C(=N/NC(N)=S)C4OCC3O4)c2=S)c1 (stereo unspecified)	PRMT1 FP inh 26 | PRMT1 inh conf inactive
CCCCNC(=O)[C@]1(C)CCC[C@@]2(C)C3CC[C@@]4(C)C[C@]3(CCC21)CC4=O (stereo partly specified)	none
CC1=C(C(=O)O)N2C(=O)C(NC(=O)c3nn(C)cc3[N+](=O)[O-])C2SC1 (stereo unspecified)	PRMT1 FP inh 33 (no result: HTRA1 inhibitor) | PRMT1 inh conf 44
CSCCC(NC(=O)COc1ccccc1)C(=O)N(C)CC(=O)Nc1c(C)cccc1C (stereo unspecified)	none
O=[N+]([O-])c1ccc(Cl)c(C2Nc3cccc4cccc(c34)N2)c1	PRMT1 FP inh 53 | PRMT1 inh conf 26
O=c1c2cc([N+](=O)[O-])ccc2sn1-c1ccccc1	PRMT1 FP inh 64 | PRMT1 inh conf 81
CC(=O)Nc1nn(C)c2nc3ccc(C)cc3cc12	none
C=CCNc1nnc(SC2CC(=O)N(c3ccc(OC)cc3)C2=O)s1 (stereo unspecified)	PRMT1 FP inh 83 | PRMT1 inh conf 72
CCc1ccccc1NC(=O)CSc1nnc([C@@H](N)Cc2ccccc2)o1	PRMT1 FP inh 43 | PRMT1 inh conf 28
O=C(c1ccco1)N1CCN(C(=O)c2ccc(-c3ccc([N+](=O)[O-])cc3)o2)CC1	PRMT1 FP inh 30 | PRMT1 inh conf 27
CSC1=N/C(=C\c2ccc(C)o2)C(=O)S1	PRMT1 FP inh 31 | PRMT1 inh conf inactive
COC(=O)C1(CO)NC(c2ccc(C)cc2)C2C(=O)N(c3ccccc3)C(=O)C21 (stereo unspecified)	none
CSc1nc(N)c(C(=O)N(c2ccccc2)c2ccccc2)s1	none
Fc1ccc(NC(=S)N2CCSC2c2cccs2)cc1 (stereo unspecified)	PRMT1 FP inh 53 | PRMT1 inh conf inactive
O=C(O)C1C2CCC(C2)C1C(=O)NCCc1cccc(Cl)c1 (stereo unspecified)	none
Cc1cnc(NC(=O)Cc2ccc(S(=O)(=O)N3CCOCC3)s2)s1	PRMT1 FP inh 38 | PRMT1 inh conf inactive
CCC(=O)N(C)C[C@@H]1Oc2ncc(Br)cc2C(=O)N([C@H](C)CO)C[C@H]1C	none
NC(=O)SCC(=O)Nc1ccc(Cl)cc1	PRMT1 FP inh 65 | PRMT1 inh conf 88
NC(=O)/C(=C/c1ccco1)C(N)=S	PRMT1 FP inh 53 | PRMT1 inh conf 22
CCN(CC)CCCNc1ccc2ncn3c4ccc(O)cc4c(=O)c1c23	PRMT1 FP inh 116 | PRMT1 inh conf 133
CCOC(=O)c1c(-c2cccs2)csc1N	none
CCN1CCN(C(=S)c2ccc(Br)cc2)CC1	PRMT1 FP inh 36 | PRMT1 inh conf 35
COc1ccc(OC)c(CCNC(=O)Cn2nc(C)c3c(C)n(-c4ccccc4)nc3c2=O)c1	none
Nc1nc(=O)c2ccccc2s1	PRMT1 FP inh 36 | PRMT1 inh conf 25
CCCSC1=N/C(=C\c2ccsc2)C(=O)S1	none
Cc1ccc(C2CC(=O)N3CN(Cc4ccco4)CSC3=C2C#N)cc1 (stereo unspecified)	PRMT1 FP inh 39 | PRMT1 inh conf inactive
COc1ccc(CC(=O)OCCc2cc3cc(OC)c(OC)cc3c(=O)o2)cc1	none
CC(C)C(NC(=O)c1c(F)cccc1F)C(=O)N1CCN(c2ccccc2F)CC1 (stereo unspecified)	none
Oc1c(C=Nc2ccc(Cl)cn2)sc2ccccc12	PRMT1 FP inh 41 | PRMT1 inh conf inactive
Cc1c(Cl)cccc1NC(=O)CSC(N)=O	PRMT1 FP inh 31 | PRMT1 inh conf 96
Cc1cccc(NC(=O)[C@@H]2CCCN2S(=O)(=O)c2ccc(Cl)cc2)c1	none
CCNC(=O)C1CCCN(C(=O)c2ccc(N(C)C)cc2)CC1 (stereo unspecified)	none (no result: HTRA1 inhibitor)
CCOC(=O)c1c(-c2ccco2)csc1N	PRMT1 FP inh 25 | PRMT1 inh conf inactive
O=C(COCc1ccccc1)N[C@@H]1c2ccccc2CC[C@@H]1OCc1ccccc1	none
CCn1cc(CCC(=O)Nc2ccc(Oc3cccnc3)cc2)c2ccccc21	none (no result: HTRA1 inhibitor)
Cc1cccc(NC(=O)n2ccc3ccc(-c4ccc5cc[nH]c5c4)cc32)c1	none (no result: TCR-CD3 inh, HTRA1 inhibitor)
N#Cc1ccc(OCC(=O)Nc2nc(-c3cccnc3)cs2)cc1	none
N#Cc1ccc2sn(-c3ccccc3)c(=O)c2c1	PRMT1 FP inh 87 | PRMT1 inh conf 98
Cc1ccccc1-n1nc(C(=O)O)c(C)c(C#N)c1=O	none
O=[N+]([O-])c1ccc(N2CCN(Cc3ccccc3)CC2)s1	none
CCOC(=O)C(Sc1nn(C)c(=S)s1)C(C)=O (stereo unspecified)	PRMT1 FP inh 36 | PRMT1 inh conf inactive
Cc1ccc(OCc2cc(C(=O)N3CCC(C(O)C(C)C)CC3)no2)cc1C (stereo unspecified)	none
CC(=O)c1cc(NC(=O)c2ccccc2)c(=O)oc1C	none
CCCNC(=O)C1(C)CCCN(C(=O)c2ccc(C)c(F)c2)C1 (stereo unspecified)	none (no result: HTRA1 inhibitor)
COc1cc(CNC(=O)c2cnc(C)cn2)cc(OC)c1	none
CCN1CCc2c(sc(NC(=O)Nc3ccc(Cl)c(Cl)c3)c2C(N)=O)C1	PRMT1 FP inh 45, SIAE inh 31 | PRMT1 inh conf inactive
Cc1noc(NS(=O)(=O)c2ccc(NC(=O)CSc3nc4ccccc4s3)cc2)c1C	PRMT1 FP inh 40 | PRMT1 inh conf 37
COc1ccc(CC(=O)Oc2ccc(C)cc2Br)cc1S(=O)(=O)N1CCOCC1	none
CCCN1C(=O)S/C(=C/c2ccc(N3CCOCC3)o2)C1=O	none
CCOc1ccc(C(=O)CC(Sc2ccc(C)cc2)C(=O)O)cc1 (stereo unspecified)	PRMT1 FP inh 29 | PRMT1 inh conf 54
CC(=O)Oc1ccc(C(=O)O)cc1OC(C)=O	none
C=CCn1c(=O)[nH]c2nc3cc(N=CN(C)C)c(C)cc3nc2c1=O	PRMT1 FP inh 31 | PRMT1 inh conf 75
O=C(CSc1n[nH]c(-c2cccnc2)n1)Nc1cccc(Cl)c1	none
COc1ccc(CN2C[C@H](COCc3ccccc3)Oc3cccc(N4CCCC4)c3S2(=O)=O)cc1	none (no result: HTRA1 inhibitor)
Cc1ccc(Cn2c(SCCN3CCCCC3)nc3c2c(=O)[nH]c(=O)n3C)cc1	PRMT1 FP inh 33 | PRMT1 inh conf 46
Cn1c(=O)c(=O)n(C)c2cc(N3CCCC3)c(NS(=O)(=O)c3ccc(Cl)cc3)cc21	none
CCOC(=O)CSc1nnc(NCC(=O)OC(C)C)c(=O)[nH]1	PRMT1 FP inh 54 | PRMT1 inh conf 67
Cc1ccc(/C=C/C(=O)Nc2ccc([N+](=O)[O-])cc2)o1	PRMT1 FP inh 42 | PRMT1 inh conf inactive
O=C1CC(N2CCN(c3ccc(O)cc3)CC2)C(=O)N1Cc1cccs1 (stereo unspecified)	PRMT1 FP inh 49 | PRMT1 inh conf inactive
Cc1cccc(Nc2ncnc(N)c2[N+](=O)[O-])n1	none
